ARNT TACC3 PPI: ARNT/TACC3 interaction disruption; Q9Y6A5; inhibition, % at 9.99 µM; 390,000 compounds, 0.66% hits; AlphaScreen His-ARNT PAS-B/GST-TACC3 binding, luminescence; TACC3 fragment carries E629A point mutation; AID 623870;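 active = mean inhibition of replicates at least 50% and at least half of replicates each reaching 50%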;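 also: 0% = complete ARNT plus TACC3 wells and 100% = ARNT alone without TACC3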
CAL PDZ FP-1: CAL PDZ (human) peptide binding inhibition. Q9HD26. purified CAL PDZ, TMR-peptide fluorescence polarization, 1 h. inhibition, % at 24.9 µM. 300,000 compounds, 0.92% hits;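 active = mean inhibition of at least 30% with at least half of replicates also reaching 30%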;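 also: 0% = DMSO neutral control and 100% = excess unlabeled competitor peptide PRC23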
Rce1 inhib: blocks yeast Ras-converting enzyme; Q03530; yeast membranes, quenched prenylated peptide cleavage fluorescence; calls only; 290,000 compounds, 0.27% hits; AID 2563;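 active = fall in fluorescence gain of 50% or more versus controls, with final raw signal at or below 3038400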;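 also: plate controls were neutral control wells for no effect and wells lacking membranes for full effect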
Target sequence (Q03530 whole entry, looked up): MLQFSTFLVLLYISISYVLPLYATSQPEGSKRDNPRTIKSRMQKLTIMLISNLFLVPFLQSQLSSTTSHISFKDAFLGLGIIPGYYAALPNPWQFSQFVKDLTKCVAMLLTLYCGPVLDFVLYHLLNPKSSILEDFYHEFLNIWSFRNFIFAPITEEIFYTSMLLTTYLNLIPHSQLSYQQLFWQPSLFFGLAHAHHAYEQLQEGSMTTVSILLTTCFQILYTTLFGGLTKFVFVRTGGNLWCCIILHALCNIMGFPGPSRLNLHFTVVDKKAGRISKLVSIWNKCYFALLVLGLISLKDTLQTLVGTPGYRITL
AI-2 QS modul: modulates the Vibrio harveyi AI-2 quorum sensing system; Vibrio harveyi JMH597 AI-2 luminescence/OD600 ratio, 9 h; active compounds read low; strain lacks LuxN and CqsS sensors; 0 = neutral-control median; activity change, % at 7.5 µM; 300,000 compounds, 0.4% hits; in the data active = activity change below about -75%, passing the limit was not always enough;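 also: luminescence divided by OD600 gain over 9 h not by final OD600 alone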
CAL PDZ FP-2: blocks peptide binding to human CAL PDZ domain. purified CAL PDZ, TMR-peptide fluorescence polarization, 1 h. inhibition, % at 20 µM. 330,000 compounds, 0.02% hits. AID 504414;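 active = highest replicate inhibition of at least 40%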;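 also: plate controls were DMSO neutral control wells for no effect and unlabeled competitor peptide control wells for full effect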
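Control set: unlabelled peptide and DMSO controls / Material: purified CerCALP PDZ construct / Timing: 1 h incubation at room temperature before polarization reading / Doses: 20 µM, one dose / Detection: fluorescence polarization (mP)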
* = called active by the depositor; i = inactive; x = no result given; + = active, no number. Only some compounds are listed: those with a hit (about 1.7% of all), similar ones and a draw of the others.

SMILES	ARNT TACC3 PPI	CAL PDZ FP-1	Rce1 inhib	AI-2 QS modul	CAL PDZ FP-2
CN(C)C(=S)Nc1ccc(Cc2ccncc2)cc1	4	1	i	20	2
Cc1c(C)c2c(OCC(=O)NCc3ccncc3)cc3c(c2oc1=O)CCC(C)(C)O3	-1	-3	+	22	0
COc1ccc(CNc2nc(=S)[nH]c3cc(OC)c(OC)cc23)cc1	51*	-5	i	15	0
CC(=O)Nc1ccc(NC(=O)CCc2ccc(C)o2)cc1	-5	-4	i	13	-3
CCCCC1CCC(C(=O)N(CCOC)c2c(N)n(CC(C)C)c(=O)[nH]c2=O)CC1 (centres undefined)	x	62*	x	x	0
CN(C)/C=C1\C(=O)NN=C1c1ccccc1	28*	-1	i	11	0
Cc1ccc(NC(=O)CCC(=O)NNC(=O)Cc2ccccc2)cc1C	3	-9	i	-2	-3
COc1ccccc1NC(=O)Cn1nc(-c2ccncc2)nc1SCC(=O)NC1CCCC1	-5	36*	i	6	-4
C[C@H](NC(=O)C[C@@H]1C[C@H]2c3cc(NS(C)(=O)=O)ccc3O[C@H]2[C@@H](CO)O1)c1ccccc1	-10	x	x	x	x
CCOc1ccccc1Nc1nc(N)nc(CSc2nccc(C)n2)n1	3	-7	i	28	x
CC(=O)n1c2ccccc2c2nc3ccccc3nc21	-6	-6	i	29	-15
O=C(CNC(=O)c1ccncc1)N/N=C/c1cc(Br)ccc1O	46*	-1	i	-23	-2
CCCCNC(=S)N1CCN(c2ccccc2Cl)CC1	0	75*	i	10	1
N#Cc1ccc(NC(=O)CN2C(=O)NC(Cc3ccccc3)C2=O)cc1 (centres undefined)	1	-4	i	-15	-3
CCSc1nnc(N(CCC(=O)O)CCC(=O)O)s1	-4	-2	i	28	0
COc1ccc(CN2CCCCC2C(=O)Nc2ccc(OC)c(OCC(C)C)c2)cc1OC (centres undefined)	-29	-5	+	30	-2
CC(=O)OCC(=O)C1(O)CCC2C3CC(F)C4=CC(=O)CCC4(C)C3C(O)CC21C (centres undefined)	-4	86*	x	x	1
C/C=C/c1ccc([C@H]2[C@@H](CO)N3CCCCN(S(=O)(=O)c4cccs4)C[C@H]23)cc1	13	x	x	x	x
COc1ccc(OC)c(-n2c(-c3ccccc3)n[nH]c2=S)c1	-24	37*	i	5	1
CCCOc1ccc(-c2nc(=S)[nH][nH]2)cc1	0	-1	i	-84*	0
C/C(=N\Nc1ccc([N+](=O)[O-])cc1)c1ccc(O)cc1	12	-1	i	-49	1
O=C(c1cc(COc2ccccc2)on1)N1CCCC(OCc2cccnc2)C1 (centres undefined)	-1	-4	i	15	-1
O=C(C[C@H]1C=C[C@@H](NS(=O)(=O)c2ccc(F)cc2)[C@H](CO)O1)N1CCN(c2ccccc2)CC1	0	x	x	x	x
COc1ccc(S(=O)(=O)N(C)C[C@H]2Oc3c(NC(=O)c4ccncc4)cccc3C(=O)N([C@H](C)CO)C[C@H]2C)cc1	5	x	x	x	x
COc1ccc(OC)c(S(=O)(=O)NCCS(=O)(=O)N2CCN(c3ccccc3)CC2)c1	4	35*	i	9	-1
SMILES	ARNT TACC3 PPI	CAL PDZ FP-1	Rce1 inhib	AI-2 QS modul	CAL PDZ FP-2
O=C(CC(Nc1ccc(F)cc1)c1ccccc1)c1ccccc1 (centres undefined)	x	-3	+	1	-3
c1cncc(Nc2nc(-c3cccs3)cs2)c1	2	-5	i	0	1
O=C(Nc1cccc([N+](=O)[O-])c1)c1cc(S(=O)(=O)N2CCOCC2)cs1	-4	-2	i	6	-2
CC(C)C1C(C#N)=C(N)Oc2n[nH]c(-c3cccs3)c21 (centres undefined)	-10	54*	i	36	-1
CC(C)NCC(O)COCCOc1ccc(C(C)(C)C)cc1 (centres undefined)	-1	-3	i	36	0
Cc1ccc(-c2cc(C)nc3nc(N)nn23)cc1	-29	1	+	21	-1
O=C(NCc1ccco1)c1ccc(CN2CCOCC2)cc1	-5	0	i	19	1
Cc1c(Br)c(C(F)(F)F)nn1CC(=O)N(C)C1CCCCC1	4	-8	i	12	0
COc1ccc2oc(C(=O)NCC3CCCO3)c(C)c2c1 (centres undefined)	-6	-6	i	3	0
Cc1cccc(C)c1OCC(=O)N(Cc1ccc(N(C)C)cc1)C1CCS(=O)(=O)C1 (centres undefined)	7	76*	i	18	0
Cc1sc(NC(=O)CN2CCCC2)nc1-c1ccc2c(c1)CCN2C(=O)c1cccc(F)c1	13	165*	i	7	-2
COc1ccc(NC(=O)N[C@@H]2CC[C@@H](CCn3cc(-c4ccccn4)nn3)O[C@@H]2CO)cc1	48*	x	x	x	x
CCOc1ccc(S(=O)(=O)Nc2cc(SCC(=O)O)c(O)c3ccccc23)cc1	x	6	i	8	37
Cc1cc(NCCN2CCOCC2)n2ncc(-c3ccccc3)c2n1	-15	-28	i	-2	x
COc1ccc(/C=N/Nc2nnc(Cc3ccc(OC)c(OC)c3)c(=O)[nH]2)cc1OC	2	-3	i	10	0
Cc1c(OCC(=O)NCCCN2CCOCC2)ccc2c(-c3ccccc3)cc(=O)oc12	2	x	i	10	-2
COc1ccc(S(=O)(=O)Nc2ccccc2OC)cc1N=Nc1c(O)[nH]c(=S)[nH]c1=O	-14	-3	x	x	1
O=C(Nc1cc(Cl)ccc1N1CCOCC1)c1cccnc1Cl	2	64*	i	-1	-1
COc1cc(OC)cc(C(=O)Nc2nnc(-c3cccnc3)o2)c1	62*	-3	i	32	-3
Cc1sc2ncn3ncnc3c2c1C	-6	5	i	11	1
CC1CCN(C(=O)COC(=O)Cn2cnc3c2c(=O)n(C)c(=O)n3C)CC1	-22	-3	i	2	-1
CC(C)(C)C(=O)N/C(N)=N/c1nc2ccccc2o1	1	-7	i	17	0
CN(C)c1nc(Nc2ccc(F)cc2)nc(Oc2ccc(F)cc2)n1	-6	-10	i	3	-1
O=C(Nc1cc(Cl)ccc1-n1cncn1)c1cccs1	1	-5	i	25	1
Cc1noc(C)c1CSCC(=O)N(C)CC(=O)Nc1ccc(F)cc1	x	-4	i	-4	-3
O=C(CN1c2cccc3cccc(c23)S1(=O)=O)Nc1ccc(S(=O)(=O)N2CCOCC2)cc1	-5	-4	i	7	-1
COc1cccc(-n2c(=O)c3sccc3n(CC(=O)NCC3CCCO3)c2=O)c1 (centres undefined)	4	39*	i	8	-3
